Screening data as filed in PubChem BioAssay.
Hits are enriched below; roughly 3.3% of the tested compounds scored in any of these assays.
Myeloid diff MLP – promotes myeloid progenitor differentiation | ER-HoxA9 myeloid progenitors, lysozyme-GFP differentiation, flow cytometry | calls only at 10 µM | actives 1% (n = 360,000) | AID 624256;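 active means normalized GFP-positive differentiation at or above the plate's own cutoff, the solvent-only control mean plus 3 SD; inconclusive means no clear call, values can overlap the other calls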;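 further: cells exposed to compound for four days before flow analysis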
ATG4B inh – ATG4B (human) cysteine protease inhibition; actives 0.51% (n = 340,000); inhibition, % at 8.33 µM; Q9Y4P1; AID 504462; ATG4B cleavage of LC3-PLA2, NBD-HPC fluorescence, 1 h; in the data active means inhibition above about 40%
NRP1-CendR mod – NRP-1/CendR interaction modulation; O14786; FAM-RPARPAR peptide binding to NRP-1, fluorescence polarization; inhibition, % at 25 µM; actives 0.85% (n = 360,000);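 active means inhibition or corrected inhibition above about 18%, plus a signal ratio from 0.5 to 1.5, limit read from the data, passing the limit was not always enough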
Target sequence (O14786 whole entry, looked up): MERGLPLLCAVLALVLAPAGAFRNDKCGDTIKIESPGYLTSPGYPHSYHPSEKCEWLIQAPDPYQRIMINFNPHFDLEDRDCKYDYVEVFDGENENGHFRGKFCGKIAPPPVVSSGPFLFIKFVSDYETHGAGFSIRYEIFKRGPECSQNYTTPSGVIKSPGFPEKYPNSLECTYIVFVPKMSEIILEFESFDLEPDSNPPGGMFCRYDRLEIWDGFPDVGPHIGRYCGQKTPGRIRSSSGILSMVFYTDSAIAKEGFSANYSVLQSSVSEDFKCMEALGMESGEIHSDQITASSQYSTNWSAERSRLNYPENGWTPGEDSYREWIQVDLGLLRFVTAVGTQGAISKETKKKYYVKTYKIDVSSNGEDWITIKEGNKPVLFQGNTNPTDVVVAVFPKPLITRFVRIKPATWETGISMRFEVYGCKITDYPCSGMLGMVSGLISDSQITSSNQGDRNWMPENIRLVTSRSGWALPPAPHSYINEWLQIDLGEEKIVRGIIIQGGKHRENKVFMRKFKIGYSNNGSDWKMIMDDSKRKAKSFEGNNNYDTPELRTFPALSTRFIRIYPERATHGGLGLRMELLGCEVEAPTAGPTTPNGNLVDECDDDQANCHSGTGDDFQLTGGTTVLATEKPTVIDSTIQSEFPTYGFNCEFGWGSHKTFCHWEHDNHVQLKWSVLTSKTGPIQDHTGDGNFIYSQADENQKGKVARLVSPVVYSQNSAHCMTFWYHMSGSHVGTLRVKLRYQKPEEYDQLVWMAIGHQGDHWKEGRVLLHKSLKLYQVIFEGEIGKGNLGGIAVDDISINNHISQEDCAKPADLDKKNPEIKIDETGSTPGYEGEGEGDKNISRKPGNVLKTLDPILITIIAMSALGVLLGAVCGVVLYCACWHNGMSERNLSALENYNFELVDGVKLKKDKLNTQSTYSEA
ABCB6 inh 2 – blocks the human ABCB6 transporter. AID 602162. fluorescence ratio to DMSO, % at 10 µM. K562-ABCB6 porphyrin accumulation, flow cytometry, 1 h; active compounds read low. actives 0.19% (n = 360,000);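 active means fluorescence ratio to DMSO below 75%, the collection mean minus 3 SD; inconclusive means too few cells collected in the well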;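 further: signal is porphyrin accumulated inside mitochondria; 100% equals median channel fluorescence of DMSO control wells; lower ratio means ABCB6 inhibition with less porphyrin fluorescence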
Arrestin-AP2 inh – inhibitors of human beta-arrestin and AP2 interaction | FITC-arrestin peptide / GST-AP2 beads, flow cytometry; AP2 beta2 appendage carries R879A mutation | inhibition, % at 10 µM | actives 0.31% (n = 340,000) | AID 504490;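 active means inhibition above a set limit, near 3 SD of compounds lacking own fluorescence, cut at about 54% in these data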;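 further: plate controls were DMSO wells for no effect and 5 µM unlabelled arrestin peptide for full effect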
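Material – AP2 appendage R879A on GSH beads · Buffer or medium – PBS with 0.05% Tween 20 and 0.1% BSA · Probe or stimulus – fluorescein-tagged arrestin peptide at 50 nM final · Incubation – compound with beads 12 min RT, then probe 1 h RT · Detection – high-throughput flow cytometry of beads, ex 488, em 535 nm · Evaluation – percent response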
Granule exo inh – lytic granule exocytosis inhibition; TALL-104 LAMP-1 surface exposure, flow cytometry; cells stimulated with thapsigargin and PMA; inhibition, % at 10 µM; actives 0.66% (n = 360,000);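 active means inhibition above about 55%, limit read from the data; inconclusive means no clear call, values can overlap the other calls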
ATG4B conf – confirmation of human ATG4B inhibitors. ATG4B protease fluorescent substrate cleavage assay. AID 504757. shares compounds with ATG4B inh. actives 92% (n = 320). inhibition, % at 8.33 µM; in the data active means inhibition above about 39%
PLA2 ctr – counter-screen for ATG4B inhibitors: human phospholipase A2. shares compounds with ATG4B inh. purified PLA2, NBD-C6-HPC fluorescence, 45 min. AID 588402. inhibition, % at 8.33 µM. actives 66% (n = 1,600); in the data active means inhibition above about 50%
Arr-AP2 CP1 – blocks beta-arrestin peptide binding to human AP2; shares compounds with Arrestin-AP2 inh; inhibition, % at 10 µM; GST-AP2 beads, FITC arrestin peptide binding, flow cytometry; GST-fused beta2-adaptin appendage, R879A mutant; actives 2% (n = 1,300);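 active means inhibition above a set limit, roughly 3 SD of non-fluorescent compound noise, cut at about 38% in these data; inactive means inhibition at or below that limit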;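 further: loss of bead fluorescence from 50 nM FITC arrestin peptide bound to appendage; 0% = negative control wells and 100% = excess unlabelled arrestin peptide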
GST GSH counter – GST-GSH bead binding interference, counter-screen; shares compounds with Arrestin-AP2 inh; GST-fluorescein binding to GSH beads, fluorescence; inhibition, % at 10 µM; actives 2% (n = 1,300); AID 588338;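 active means inhibition above 50%, about 3 SD of the inhibition seen with non-fluorescent compounds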;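 further: fluorescein maleimide labelled GST captured on 4 micron glutathione beads; higher means more loss of bead fluorescence from quenching or blocked binding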
ABCB6 blocker 1 – inhibitors of human ABC transporter ABCB6; shares compounds with ABCB6 inh 2; K562-ABCB6 porphyrin accumulation, flow cytometry, 1 h; active compounds read low; ratio response (% of DMSO), % at 10 µM; 700 tested, under 10 active;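 active means repeat-averaged ratio response below 75% of DMSO, the collection mean minus 3 SD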;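 further: median porphyrin fluorescence at 575 nm with 488 nm excitation from mitochondria; lower ratio means less porphyrin signal so ABCB6 inhibition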
Myeloid diff CP1 – promotes myeloid progenitor differentiation; calls only; shares compounds with Myeloid diff MLP; ER-HoxA9 myeloid progenitors, GFP/Mac1 double-positive flow; actives 2% (n = 2,300);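 active means share of green or green-and-red cells above 9 and 9% in run 1 or 4 and 3% in run 2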
GFP autofluor – counter-screen for myeloid differentiation promoters: compound fluorescence | fluorescence response, % (test concentration not listed) | actives 7.4% (n = 2,300) | shares compounds with Myeloid diff MLP | AID 651707 | ER-HoxA9 myeloid progenitors, no estrogen, GFP autofluorescence flow cytometry; vehicle wells 0%, positive control 100%;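 active means over 5% cells positive for green fluorescent reporter, or over 2% positive for both it and APC stain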;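 further: range taken on the double positive population between DMSO and positive control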
Starred values were filed as active, the others as inactive.

Results for Cc1cccc(NC(=S)N(CCCN2CCOCC2)Cc2cn(C)c3ccccc23)c1 ?
Myeloid diff MLP: inactive; ATG4B inh: -10; NRP1-CendR mod: -14; ABCB6 inh 2: 97; Arrestin-AP2 inh: -2; Granule exo inh: 3

Results for O=[N+]([O-])c1ccc(O)c(/C=N/NC(=S)Nc2ccc(Cl)cc2Cl)c1 ?
Myeloid diff MLP: inactive; ATG4B inh: 0; NRP1-CendR mod: -20; ABCB6 inh 2: 98; Arrestin-AP2 inh: -5; Granule exo inh: inconclusive

Results for COc1cc2c(cc1NC(=O)C(C)Sc1ccc(NC(C)=O)cc1)oc1ccccc12 (centres undefined) ?
Myeloid diff MLP: inactive; ATG4B inh: 44*; NRP1-CendR mod: -1; ABCB6 inh 2: 101; Arrestin-AP2 inh: 0; Granule exo inh: -1; ATG4B conf: 91*; PLA2 ctr: 39; Arr-AP2 CP1: 2; GST GSH counter: -7

Results for Cc1nc2c(C(=O)NCCC(C)C)c[nH]n2c(=O)c1Cc1ccccc1F ?
Myeloid diff MLP: inactive; ATG4B inh: 51*; NRP1-CendR mod: -24; ABCB6 inh 2: 102; Arrestin-AP2 inh: -5; Granule exo inh: -2; PLA2 ctr: 63*; ABCB6 blocker 1: 100

What do the screens show for `O=C(O)c1ccccc1NS(=O)(=O)c1ccc(NNC(=S)Nc2ccc(OC(F)F)cc2)c([N+](=O)[O-])c1`?
Myeloid diff MLP: inactive; ATG4B inh: 51*; NRP1-CendR mod: 26*; ABCB6 inh 2: 96; Arrestin-AP2 inh: 62*; Granule exo inh: -1; PLA2 ctr: 64*; Arr-AP2 CP1: -2; GST GSH counter: -5

Results for Cc1cc(/C=C2\Cc3ccccc3C2=O)c(C)n1-c1ccccc1 ?
Myeloid diff MLP: active; ATG4B inh: 62*; NRP1-CendR mod: -135; ABCB6 inh 2: 95; Arrestin-AP2 inh: 25; Granule exo inh: 2; PLA2 ctr: 62*; Myeloid diff CP1: inactive; GFP autofluor: 11*

How did COc1cccc(OC)c1C(=O)Nc1cc(C)nn1-c1nc2ccccc2[nH]1 do in these assays?
Myeloid diff MLP: inactive; ATG4B inh: 0; NRP1-CendR mod: 6; ABCB6 inh 2: 85; Arrestin-AP2 inh: 36; Granule exo inh: 3; Arr-AP2 CP1: 1; GST GSH counter: 5

What do the screens show for `CNCC[C@H](Oc1cccc2ccccc12)c1cccs1`?
Myeloid diff MLP: inactive; ATG4B inh: -6; NRP1-CendR mod: -1; ABCB6 inh 2: 96; Arrestin-AP2 inh: 8; Granule exo inh: 42; Myeloid diff CP1: inactive; GFP autofluor: 0

Results for Cc1ccc(Cn2c(=O)n(Cc3ccco3)c(=O)c3ccccc32)cc1 ?
Myeloid diff MLP: inactive; ATG4B inh: 1; NRP1-CendR mod: -4; ABCB6 inh 2: 96; Arrestin-AP2 inh: -1; Granule exo inh: 2; Myeloid diff CP1: inactive; GFP autofluor: 0

How did O=C(CN1C(=O)COc2ccccc21)NCCCN1CCOCC1 do in these assays?
ATG4B inh: -9; NRP1-CendR mod: 1; ABCB6 inh 2: 97; Arrestin-AP2 inh: 28; Granule exo inh: 1

What do the screens show for `Cn1c(=O)c2c(ncn2Cc2ccccc2)n(C)c1=O`?
Myeloid diff MLP: inactive; ATG4B inh: -3; NRP1-CendR mod: -4; ABCB6 inh 2: 98; Arrestin-AP2 inh: -3; Granule exo inh: 2

How did CCc1nc(SCC(=O)N2CCN(C(=O)c3ccco3)CC2)c2c3c(sc2n1)CCCC3 do in these assays?
Myeloid diff MLP: inactive; ATG4B inh: 44*; NRP1-CendR mod: 6; ABCB6 inh 2: 28*; Arrestin-AP2 inh: 3; Granule exo inh: 0; PLA2 ctr: 64*; ABCB6 blocker 1: 98

What do the screens show for `O=C(/C=C/c1ccc(Cl)cc1)N1CCN(c2c(Cl)cccc2[N+](=O)[O-])CC1`?
Myeloid diff MLP: inactive; ATG4B inh: 44*; NRP1-CendR mod: -10; ABCB6 inh 2: 88; Arrestin-AP2 inh: -1; Granule exo inh: 4; PLA2 ctr: 47

Results for Cc1ccccc1SCC(=O)OCC(=O)N(C)c1c(N)n(Cc2ccccc2)c(=O)[nH]c1=O ?
Myeloid diff MLP: inactive; ATG4B inh: 4; NRP1-CendR mod: 1; ABCB6 inh 2: 101; Arrestin-AP2 inh: 9; Granule exo inh: 5

What do the screens show for `O=C(O)c1ccc(-c2ccc(/C=c3/sc4nc5ccccc5n4c3=O)o2)cc1Cl`?
Myeloid diff MLP: inactive; ATG4B inh: 50*; NRP1-CendR mod: -253; ABCB6 inh 2: 124; Arrestin-AP2 inh: -120; Granule exo inh: 30; ATG4B conf: 82*; PLA2 ctr: 19; Myeloid diff CP1: inactive; GFP autofluor: 0

How did COc1ccc(S(=O)(=O)NC(=O)C2(C)CCN2C(=O)Cc2ccccc2Cl)cc1 (centres undefined) do in these assays?
Myeloid diff MLP: inactive; NRP1-CendR mod: -6; ABCB6 inh 2: 95; Granule exo inh: -2; ABCB6 blocker 1: 102

Results for O=[N+]([O-])c1cccc(-c2ccc(C(=S)N3CCOCC3)o2)c1 ?
Myeloid diff MLP: inactive; ATG4B inh: 3; NRP1-CendR mod: -2; ABCB6 inh 2: 98; Arrestin-AP2 inh: 1; Granule exo inh: inconclusive

How did COc1ccc(NC(=O)NC23CC4(C)CC(C)(CC(C)(C4)C2)C3)cc1OC do in these assays?
Myeloid diff MLP: inactive; ATG4B inh: -4; NRP1-CendR mod: -9; ABCB6 inh 2: 102; Arrestin-AP2 inh: 12; Granule exo inh: 1
